≈ marks a conversion by molar mass, not a printed value.
How the values were obtained:
[1] = Half-life period for the compound was determined in rats at 50 mg/kg dose; type: ADME, organism-based; set-up: dose 50 mg/kg; conditions: rat, in vivo
[2] = Plasma concentration for the compound was determined in rats at 50 mg/kg dose; type: ADME, organism-based; set-up: dose 50 mg/kg; conditions: rat
How it was run: (§1)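 Pharmacokinetics were measured in SD rats given 50mg/kg, reporting Cmax, Tmax, T1/2 and AUC.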

[3] = Time for maximum plasma concentration reached by compound was determined in rats at 50 mg/kg dose; type: ADME, organism-based; set-up: dose 50 mg/kg; conditions: rat; how it was run: as §1
[4] = Maximum plasma concentration reached by compound was determined in rats at 50 mg/kg dose; type: ADME, organism-based; set-up: dose 50 mg/kg; conditions: rat; how it was run: as §1
Enterococcus sp. = experiment: In vitro antibacterial activity against the Ofloxacin Resistant Enterococcus knothe 101; type: functional
How it was run: (§2)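 MICs by agar dilution following National Committee for Clinical Laboratory Standards recommendations; all strains obtained from Hoechst.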

Enterobacter cloacae = experiment: In vitro antibacterial activity against the Enterobacter cloacae 1321 E; type: functional
Escherichia coli [5] = experiment: In vitro antibacterial activity against the Escherichia coli 078; type: functional
HepG2 = experiment: Cytotoxicity was determined for the compound in HepG2 cell line; type: functional, cell-based; conditions: Homo sapiens
Klebsiella = experiment: In vitro antibacterial activity against the Ofloxacin Resistant Klebsiella species 30-92; type: functional; how it was run: as §2
Pseudomonas aeruginosa [6] = experiment: In vitro antibacterial activity against the Ofloxacin Resistant Pseudomonas aeruginosa 279II; type: functional; how it was run: as §2
Pseudomonas aeruginosa [7] = experiment: In vitro antibacterial activity against the Pseudomonas aeruginosa 1592E; type: functional
Pseudomonas aeruginosa [8] = experiment: In vitro antibacterial activity against the Pseudomonas aeruginosa 1771M; type: functional
Salmonella typhimurium = experiment: In vitro antibacterial activity against the Salmonella Typhimurium; type: functional, Salmonella enterica subsp. enterica serovar Typhimurium; conditions: Salmonella enterica
[9] = test system: Staphylococcus epidermidis; experiment: In vitro antibacterial activity against the Ofloxacin Resistant Staphylococcus epidermidis 291; type: functional; how it was run: as §2
[10] = test system: Staphylococcus epidermidis; experiment: In vitro antibacterial activity against the Ofloxacin Resistant Staphylococcus epidermidis 319; type: functional; how it was run: as §2
Staphylococcus aureus [11] = experiment: In vitro antibacterial activity against the Ofloxacin Resistant Staphylococcus aureus 179; type: functional; how it was run: as §2
Staphylococcus aureus [12] = experiment: In vitro antibacterial activity against the Ofloxacin Resistant Staphylococcus aureus 293; type: functional; how it was run: as §2
Staphylococcus aureus [13] = experiment: In vitro antibacterial activity against the Ofloxacin Resistant Staphylococcus aureus 303; type: functional; how it was run: as §2
Staphylococcus aureus [14] = experiment: In vitro antibacterial activity against the Methicillin-Resistant Staphylococcus aureus (MRSA) 690 E; type: functional; how it was run: as §2
Staphylococcus aureus [15] = experiment: In vitro antibacterial activity against the Methicillin-Resistant Staphylococcus aureus (MRSA) 692 E; type: functional; how it was run: as §2
Staphylococcus aureus [16] = experiment: In vitro antibacterial activity against the Methicillin-Resistant Staphylococcus aureus (MRSA) 697 E; type: functional; how it was run: as §2
Staphylococcus aureus [17] = experiment: In vitro antibacterial activity against the Methicillin-Resistant Staphylococcus aureus (MRSA) 701 E; type: functional; how it was run: as §2
Staphylococcus aureus [18] = experiment: In vitro antibacterial activity against the Methicillin-Resistant Staphylococcus aureus (MRSA) 705 E; type: functional; how it was run: as §2
Staphylococcus aureus [19] = experiment: In vitro antibacterial activity against the Methicillin-Resistant Staphylococcus aureus (MRSA) 707 E; type: functional; how it was run: as §2
Staphylococcus aureus [20] = experiment: In vitro antibacterial activity against the Staphylococcus aureus SG511; type: functional
Streptococcus pyogenes [21] = experiment: In vitro antibacterial activity against the Streptococcus pyogenes 308A; type: functional
Streptococcus pyogenes [22] = experiment: In vitro antibacterial activity against the Streptococcus pyogenes 77A; type: functional
V79-4 = experiment: Cytotoxicity was determined for the compound in V79-4 cell line; type: functional, cell-based; conditions: Cricetulus griseus
Escherichia coli [23] = experiment: In vitro antibacterial activity against the Escherichia coli DC 2; type: functional
Staphylococcus aureus [24] = experiment: In vitro antibacterial activity against the Staphylococcus aureus 285; type: functional

Row | Compound | MIC (Enterococcus sp.) | MIC (Enterobacter cloacae) | MIC (Escherichia coli [5]) | IC50 (HepG2) | MIC (Klebsiella) | MIC (Pseudomonas aeruginosa [7]) | MIC (Pseudomonas aeruginosa [8]) | MIC (Salmonella typhimurium) | MIC [9] | MIC [10] | MIC (Staphylococcus aureus [11]) | MIC (Staphylococcus aureus [12]) | MIC (Staphylococcus aureus [13]) | MIC (Staphylococcus aureus [14]) | MIC (Staphylococcus aureus [15]) | MIC (Staphylococcus aureus [20]) | MIC (Streptococcus pyogenes [21]) | MIC (Streptococcus pyogenes [22]) | MIC (Escherichia coli [23]) | MIC (Staphylococcus aureus [24]) | also measured
1 | CO/N=C1\CN(c2c(F)c(N)c3c(=O)c(C(=O)O)cn(C4CC4)c3c2F)C[C@]1(C)CN.Cl | 0.013 µg/mL | < 0.002 µg/mL | < 0.002 µg/mL | 11.6 µg/mL | 0.781 µg/mL | 0.391 µg/mL | 0.195 µg/mL | < 0.002 µg/mL | 0.049 µg/mL | 0.025 µg/mL | 0.013 µg/mL | 0.013 µg/mL | 0.013 µg/mL | < 0.002 µg/mL | < 0.002 µg/mL | < 0.002 µg/mL | 0.004 µg/mL | < 0.002 µg/mL | < 0.002 µg/mL | – | half-life [1]: 6.94 h; AUC [2]: 68800 ng·h/mL; Tmax [3]: 1 h; Cmax [4]: 6670 ng/mL; MIC (Pseudomonas aeruginosa [6]): 3.12 µg/mL; MIC (Staphylococcus aureus [16]): < 0.002 µg/mL; MIC (Staphylococcus aureus [17]): < 0.002 µg/mL; MIC (Staphylococcus aureus [18]): < 0.002 µg/mL; MIC (Staphylococcus aureus [19]): < 0.002 µg/mL; IC50 (V79-4): 0.21 µg/mL
2 | CO/N=C1\CN(c2c(F)c(N)c3c(=O)c(C(=O)O)cn(C4CC4)c3c2F)C[C@@]1(C)CN.Cl | 0.195 µg/mL | < 0.002 µg/mL | 0.004 µg/mL | – | 1.56 µg/mL | 0.391 µg/mL | 0.195 µg/mL | < 0.002 µg/mL | 0.391 µg/mL | 0.781 µg/mL | 0.195 µg/mL | 0.195 µg/mL | 0.195 µg/mL | 0.004 µg/mL | 0.004 µg/mL | < 0.002 µg/mL | 0.049 µg/mL | 0.013 µg/mL | 0.013 µg/mL | 0.004 µg/mL | MIC (Pseudomonas aeruginosa [6]): 3.12 µg/mL; MIC (Staphylococcus aureus [16]): 0.004 µg/mL; MIC (Staphylococcus aureus [17]): 0.007 µg/mL; MIC (Staphylococcus aureus [18]): 0.007 µg/mL
3 | CO/N=C1\CN(c2cc3c(cc2F)c(=O)c(C(=O)O)cn3C2CC2)CC1(C)CN.Cl (stereo not drawn) | – | 0.013 µg/mL | 0.013 µg/mL | – | – | 0.781 µg/mL | 0.391 µg/mL | 0.013 µg/mL | – | – | – | – | – | – | – | 0.007 µg/mL | 0.098 µg/mL | 0.013 µg/mL | 0.025 µg/mL | 0.013 µg/mL | –
4 | CO/N=C1\CN(c2c(F)cc3c(=O)c(C(=O)O)cn(C4CC4)c3c2F)CC1(C)CN.Cl (stereo not drawn) | – | 0.013 µg/mL | 0.025 µg/mL | – | – | 1.56 µg/mL | 0.781 µg/mL | 0.025 µg/mL | – | – | – | – | – | – | – | 0.013 µg/mL | 0.098 µg/mL | 0.025 µg/mL | 0.049 µg/mL | 0.013 µg/mL | –
5 | O=C(O)c1cn(C2CC2)c2cc(N3CCNCC3)c(F)cc2c1=O [CIPROFLOXACIN] | 0.781 µg/mL (≈ 2.36 µM) | – | – | 37.5 µg/mL (≈ 113 µM) | 1.56 µg/mL (≈ 4.72 µM) | 0.195 µg/mL (≈ 0.589 µM) | 0.098 µg/mL (≈ 0.296 µM) | – | 50 µg/mL (≈ 151 µM) | 100 µg/mL (≈ 302 µM) | 12.5 µg/mL (≈ 37.7 µM) | 12.5 µg/mL (≈ 37.7 µM) | 12.5 µg/mL (≈ 37.7 µM) | 0.391 µg/mL (≈ 1.18 µM) | 0.391 µg/mL (≈ 1.18 µM) | 0.195 µg/mL (≈ 0.589 µM) | 3.12 µg/mL (≈ 9.43 µM) | 0.391 µg/mL (≈ 1.18 µM) | 0.098 µg/mL (≈ 0.296 µM) | 0.781 µg/mL (≈ 2.36 µM) | AUC [2]: 12700 ng·h/mL; Tmax [3]: 0.5 h; MIC (Staphylococcus aureus [16]): 0.391 µg/mL (≈ 1.18 µM); MIC (Staphylococcus aureus [17]): 0.391 µg/mL (≈ 1.18 µM); MIC (Staphylococcus aureus [18]): 0.391 µg/mL (≈ 1.18 µM); MIC (Staphylococcus aureus [19]): 0.195 µg/mL (≈ 0.589 µM); IC50 (V79-4): 58.5 µg/mL (≈ 177 µM)
6 | CO/N=C1\CN(c2nc3c(cc2F)c(=O)c(C(=O)O)cn3C2CC2)CC1CN (stereo not drawn) [GEMIFLOXACIN] | 0.098 µg/mL (≈ 0.252 µM) | 0.004 µg/mL (≈ 0.0103 µM) | 0.007 µg/mL (≈ 0.018 µM) | 13.5 µg/mL (≈ 34.6 µM) | 0.781 µg/mL (≈ 2.01 µM) | 0.391 µg/mL (≈ 1 µM) | 0.195 µg/mL (≈ 0.501 µM) | 0.004 µg/mL (≈ 0.0103 µM) | 1.56 µg/mL (≈ 4.01 µM) | 3.12 µg/mL (≈ 8.03 µM) | 0.781 µg/mL (≈ 2.01 µM) | 0.781 µg/mL (≈ 2.01 µM) | 0.781 µg/mL (≈ 2.01 µM) | 0.098 µg/mL (≈ 0.252 µM) | 0.049 µg/mL (≈ 0.126 µM) | 0.013 µg/mL (≈ 0.0334 µM) | 0.195 µg/mL (≈ 0.501 µM) | 0.025 µg/mL (≈ 0.0642 µM) | 0.025 µg/mL (≈ 0.0642 µM) | 0.025 µg/mL (≈ 0.0642 µM) | half-life [1]: 2.12 h; AUC [2]: 25800 ng·h/mL; Tmax [3]: 1 h; Cmax [4]: 6630 ng/mL; MIC (Pseudomonas aeruginosa [6]): 6.25 µg/mL (≈ 16.1 µM); MIC (Staphylococcus aureus [16]): 0.049 µg/mL (≈ 0.126 µM); MIC (Staphylococcus aureus [17]): 0.098 µg/mL (≈ 0.252 µM); MIC (Staphylococcus aureus [18]): 0.098 µg/mL (≈ 0.252 µM); MIC (Staphylococcus aureus [19]): 0.025 µg/mL (≈ 0.0642 µM); IC50 (V79-4): 10.1 µg/mL (≈ 25.9 µM)
7 | N[C@@H]1[C@H]2CN(c3nc4c(cc3F)c(=O)c(C(=O)O)cn4-c3ccc(F)cc3F)C[C@@H]12 [TROVAFLOXACIN] | – | – | – | 11.2 µg/mL (≈ 26.8 µM) | – | – | – | – | – | – | – | – | – | – | – | – | – | – | – | – | IC50 (V79-4): 3.77 µg/mL (≈ 9.05 µM)

Source: ChEMBL document CHEMBL1147605, “Syntheses and biological evaluation of new fluoroquinolone antibacterials containing chiral oxiimino pyrrolidine” (Bioorg Med Chem Lett, 2004)
